From ChEMBL document CHEMBL1159102, “Design, synthesis, and evaluation of 2-aryl-7-(3',4'-dialkoxyphenyl)-pyrazolo[1,5-a]pyrimidines as novel PDE-4 inhibitors” (Bioorg Med Chem Lett, 2010)
Activity calls are given as the source filed them. No cut-off for these calls is given here.

Key:
[1] = target: T1, 3',5'-cyclic-AMP phosphodiesterase 4D (Homo sapiens, UniProt Q08499); experiment: Inhibition of human PDE4D
[2] = Inhibition of PDE4
[3] = Inhibition of PDE3
[4] = target: cGMP-specific 3',5'-cyclic phosphodiesterase (Homo sapiens, UniProt O76074); experiment: Inhibition of PDE5
[5] = Inhibition of PDE7
[6] = target: T1, 3',5'-cyclic-AMP phosphodiesterase 4D; experiment: Inhibition of human PDE4D in U937 cells assessed as cAMP level at 10 uM relative to control; format: cell-based; parameters: scale not given: the % may be the effect or the level left; conditions: U-937
Outline: (§1)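 cAMP content of U937 cells was measured after compound exposure and reported as a percentage of the untreated control level. Separately, an EC50 was derived for cAMP accumulation in the same cells.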

[7] = target: T1, 3',5'-cyclic-AMP phosphodiesterase 4D; experiment: Inhibition of human PDE4D in U937 cells assessed as cAMP level at 20 uM relative to control; format: cell-based; parameters: scale not given: the % may be the effect or the level left; conditions: U-937; outline: as §1
[8] = target: T1, 3',5'-cyclic-AMP phosphodiesterase 4D; experiment: Inhibition of human PDE4D in U937 cells assessed as cAMP accumulation; format: cell-based, U-937; outline: as §1
Mus musculus [9] = experiment: Inhibition of ovalbumin-induced airway hyperresponsiveness in mouse at 100 mg/kg measured after 48 hrs of ovalbumin challenge; format: functional, organism-based; parameters: dose 100 mg/kg
Mus musculus [10] = experiment: Inhibition of ovalbumin-induced eosinophil peroxidase activity in mouse bronchoalveolar lavage fluid at 100 mg/kg measured after 62 hrs of ovalbumin challenge relative to control; format: functional; conditions: Lung
Outline: (§2)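 Mice received an ovalbumin inhalation challenge, with compounds given in 0.5% CMC vehicle. Bronchoalveolar lavage fluid was collected 62 h after OVA inhalation, and eosinophil peroxidase activity was measured as a marker of eosinophil infiltration. Data are mean ± SD, n = 9–10 per group, compared with the vehicle group.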

Mus musculus [11] = experiment: Inhibition of ovalbumin-induced airway hyperresponsiveness in mouse at 30 mg/kg measured after 48 hrs of ovalbumin challenge; format: functional, organism-based; parameters: dose 30 mg/kg
Mus musculus [12] = experiment: Inhibition of ovalbumin-induced eosinophil peroxidase activity in mouse bronchoalveolar lavage fluid at 30 mg/kg measured after 62 hrs of ovalbumin challenge relative to control; format: functional; conditions: Lung; outline: as §2

T1 sequence (Q08499 whole entry): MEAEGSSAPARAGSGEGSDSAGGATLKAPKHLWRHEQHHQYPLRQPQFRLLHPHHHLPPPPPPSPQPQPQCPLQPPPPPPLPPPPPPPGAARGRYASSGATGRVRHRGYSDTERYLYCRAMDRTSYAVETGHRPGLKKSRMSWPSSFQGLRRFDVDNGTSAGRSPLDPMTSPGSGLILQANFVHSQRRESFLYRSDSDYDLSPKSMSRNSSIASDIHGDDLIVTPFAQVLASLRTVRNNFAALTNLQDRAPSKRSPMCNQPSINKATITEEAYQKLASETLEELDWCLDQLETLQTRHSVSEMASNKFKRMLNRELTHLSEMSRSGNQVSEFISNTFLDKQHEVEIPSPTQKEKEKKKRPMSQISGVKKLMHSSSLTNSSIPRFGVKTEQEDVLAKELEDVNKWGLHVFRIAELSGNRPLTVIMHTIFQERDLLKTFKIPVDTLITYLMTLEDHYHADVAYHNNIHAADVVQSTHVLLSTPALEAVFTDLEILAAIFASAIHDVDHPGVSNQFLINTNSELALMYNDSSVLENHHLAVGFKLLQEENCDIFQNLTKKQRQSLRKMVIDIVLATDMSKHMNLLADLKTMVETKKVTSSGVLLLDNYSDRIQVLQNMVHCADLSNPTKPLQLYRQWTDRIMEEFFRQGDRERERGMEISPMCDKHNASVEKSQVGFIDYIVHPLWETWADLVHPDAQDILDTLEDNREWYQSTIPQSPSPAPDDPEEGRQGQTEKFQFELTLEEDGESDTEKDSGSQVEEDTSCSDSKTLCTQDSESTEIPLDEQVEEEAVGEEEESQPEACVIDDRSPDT

| IC50 [1] [µM] | Structure (SMILES) | further results |
| --- | --- | --- |
| 0.021 | Oc1cccc(-c2cc3nccc(-c4ccc(OC(F)F)c(OCC5CC5)c4)n3n2)c1 |  |
| 0.04 | CC(C)OC(=O)c1cccc(-c2cc3nccc(-c4ccc(OC(F)F)c(OCC5CC5)c4)n3n2)c1 |  |
| 0.037 | COC(=O)c1cccc(-c2cc3nccc(-c4ccc(OC(F)F)c(OCC5CC5)c4)n3n2)c1 |  |
| 0.029 | COc1cc(OC)cc(-c2cc3nccc(-c4ccc(OC(F)F)c(OCC5CC5)c4)n3n2)c1 |  |
| 0.032 | COc1ccc(-c2cc3nccc(-c4ccc(OC(F)F)c(OCC5CC5)c4)n3n2)cc1O |  |
| 0.054 | CC(C)(C)OC(=O)N1CCN(c2cccc(-c3cc4nccc(-c5ccc(OC(F)F)c(OCC6CC6)c5)n4n3)c2)CC1 |  |
| 0.048 | CCOc1cccc(-c2cc3nccc(-c4ccc(OC(F)F)c(OCC5CC5)c4)n3n2)c1 |  |
| 0.009 | O=C(O)c1cccc(-c2cc3nccc(-c4ccc(OC(F)F)c(OCC5CC5)c4)n3n2)c1 |  |
| 0.1 | Fc1cccc(-c2cc3nccc(-c4ccc(OC(F)F)c(OCC5CC5)c4)n3n2)c1 |  |
| 0.027 | FC(F)Oc1ccc(-c2ccnc3cc(-c4cccnc4)nn23)cc1OCC1CC1 | IC50 [2]: 0.009 µM; IC50 [3]: > 5 µM; IC50 [4]: 3.5 µM; IC50 [5]: 3 µM |
| 0.039 | FC(F)Oc1ccc(-c2ccnc3cc(-c4cccc(C(F)F)c4)nn23)cc1OCC1CC1 |  |
| 0.13 | COc1ccc(-c2ccnc3cc(-c4ccc(Br)cc4)nn23)cc1OC1CCCC1 |  |
| 0.032 | C=CCOc1cccc(-c2cc3nccc(-c4ccc(OC(F)F)c(OCC5CC5)c4)n3n2)c1 |  |
| 0.018 | CC(=O)Oc1cccc(-c2cc3nccc(-c4ccc(OC(F)F)c(OCC5CC5)c4)n3n2)c1 |  |
| 0.046 | CC(C)Oc1cccc(-c2cc3nccc(-c4ccc(OC(F)F)c(OCC5CC5)c4)n3n2)c1 |  |
| 0.046 | Nc1cccc(-c2cc3nccc(-c4ccc(OC(F)F)c(OCC5CC5)c4)n3n2)c1 |  |
| 0.07 | COc1ccc(-c2ccnc3cc(-c4ccccc4)nn23)cc1OC1CCCC1 |  |
| 0.12 | CN(C)c1cccc(-c2cc3nccc(-c4ccc(OC(F)F)c(OCC5CC5)c4)n3n2)c1 |  |
| 0.03 | COc1cccc(-c2cc3nccc(-c4ccc(OC(F)F)c(OCC5CC5)c4)n3n2)c1 | Activity [6]: 44.4% |
| 0.047 | CN(CCN)c1cccc(-c2cc3nccc(-c4ccc(OC(F)F)c(OCC5CC5)c4)n3n2)c1 |  |
| 0.032 | CS(=O)(=O)CNc1cccc(-c2cc3nccc(-c4ccc(OC(F)F)c(OCC5CC5)c4)n3n2)c1 |  |
| 0.1 | FC(F)Oc1ccc(-c2ccnc3cc(-c4cccc(N5CCCCC5)c4)nn23)cc1OCC1CC1 |  |
| 0.036 | FC(F)Oc1ccc(-c2ccnc3cc(-c4cccc(Cl)c4)nn23)cc1OCC1CC1 |  |
| 0.02 | COc1ccc(-c2ccnc3cc(-c4cccc(Cl)c4)nn23)cc1OC1CCCC1 | Activity [7]: 19.7% |
| 0.067 | CCN(CC)C(=O)c1cccc(-c2cc3nccc(-c4ccc(OC(F)F)c(OCC5CC5)c4)n3n2)c1 |  |
| 0.19 | FC(F)Oc1ccc(-c2ccnc3cc(-c4cccc(C(F)(F)F)c4)nn23)cc1OCC1CC1 |  |

| IC50 [1] [µM] | Structure (SMILES) | further results |
| --- | --- | --- |
| 0.013 | FC(F)Oc1ccc(-c2ccnc3cc(-c4cccc(Br)c4)nn23)cc1OCC1CC1 | Activity [6]: 57.1% |
| 0.006 | FC(F)Oc1ccc(-c2ccnc3cc(-c4cccc(I)c4)nn23)cc1OCC1CC1 | Activity [6]: 19.8%; IC50 [3]: 2 µM; IC50 [4]: > 5 µM; IC50 [5]: > 5 µM |
| 0.13 | FC(F)Oc1ccc(-c2ccnc3cc(-c4ccccc4)nn23)cc1OCC1CC1 |  |
| 0.15 | NC(=O)Nc1cccc(-c2cc3nccc(-c4ccc(OC(F)F)c(OCC5CC5)c4)n3n2)c1 |  |
| 0.04 | CNc1cccc(-c2cc3nccc(-c4ccc(OC(F)F)c(OCC5CC5)c4)n3n2)c1 |  |
| 0.16 | COCCOC(=O)c1cccc(-c2cc3nccc(-c4ccc(OC(F)F)c(OCC5CC5)c4)n3n2)c1 |  |
| 0.083 | N#CCCNc1cccc(-c2cc3nccc(-c4ccc(OC(F)F)c(OCC5CC5)c4)n3n2)c1 |  |
| 0.028 | CCNC(=O)c1cccc(-c2cc3nccc(-c4ccc(OC(F)F)c(OCC5CC5)c4)n3n2)c1 |  |
| 0.042 | [O-][n+]1cccc(-c2cc3nccc(-c4ccc(OC(F)F)c(OCC5CC5)c4)n3n2)c1 | EC50 [8]: 1.61 µM; IC50 [2]: 0.026 µM; IC50 [3]: > 5 µM; IC50 [4]: > 5 µM; IC50 [5]: > 5 µM; inhibition (Mus musculus [9]): Active; inhibition in vivo at 100 mg/kg (Mus musculus [10]): 50% |
| 0.14 | COc1ccc(-c2ccnc3cc(-c4ccccc4Br)nn23)cc1OC1CCCC1 |  |
| 0.04 | COc1cccc(-c2cc3nccc(-c4ccc(OC)c(OC5CCCC5)c4)n3n2)c1 | Activity [7]: 20.1% |
| 0.09 | COc1ccc(-c2ccnc3cc(-c4ccc(Cl)cc4)nn23)cc1OC1CCCC1 |  |
| 0.1 | FC(F)Oc1ccc(-c2ccnc3cc(-c4cc(Cl)cc(Cl)c4)nn23)cc1OCC1CC1 |  |
| 0.025 | COc1ccc(-c2cc3nccc(-c4ccc(OC(F)F)c(OCC5CC5)c4)n3n2)cc1OC |  |
| 0.06 | COc1ccc(-c2cc3nccc(-c4ccc(OC)c(OC5CCCC5)c4)n3n2)cc1 |  |
| 0.2 | FC(F)Oc1ccc(-c2ccnc3cc(-c4cc(Cl)ccc4Cl)nn23)cc1OCC1CC1 |  |
| 0.03 | COc1ccc(-c2ccnc3cc(-c4cc(Cl)ccc4Cl)nn23)cc1OC1CCCC1 |  |
| 0.044 | CC(C)(C)NC(=O)c1cccc(-c2cc3nccc(-c4ccc(OC(F)F)c(OCC5CC5)c4)n3n2)c1 |  |
| 0.03 | COc1ccc(-c2ccnc3cc(-c4cccc(Br)c4)nn23)cc1OC1CCCC1 | Activity [7]: 11.4% |
| 0.044 | FC(F)Oc1ccc(-c2ccnc3cc(-c4cccc(-n5cnnn5)c4)nn23)cc1OCC1CC1 |  |
| 0.023 | CN(C)C(=O)c1cccc(-c2cc3nccc(-c4ccc(OC(F)F)c(OCC5CC5)c4)n3n2)c1 |  |
|  | O=C(Nc1c(Cl)cncc1Cl)c1ccc(OC(F)F)c(OCC2CC2)c1 [ROFLUMILAST] | inhibition (Mus musculus [11]): Active; inhibition in vivo at 30 mg/kg (Mus musculus [12]): 50% |
| 0.07 | COc1ccc(-c2ccnc3cc(-c4ccccc4OC)nn23)cc1OC1CCCC1 |  |
| 0.04 | N#CNc1cccc(-c2cc3nccc(-c4ccc(OC(F)F)c(OCC5CC5)c4)n3n2)c1 |  |
| 0.065 | O=C(c1cccc(-c2cc3nccc(-c4ccc(OC(F)F)c(OCC5CC5)c4)n3n2)c1)N1CCCCC1 |  |
